Assay results collected from several papers.
Lines come from different studies, so protocols differ.
Urease: Urease (Canavalia ensiformis, UniProt P07374)
Adora2a: Adenosine receptor A2a (Adora2a, Rattus norvegicus, UniProt P30543)
AGTR2: Type-2 angiotensin II receptor (AGTR2, Homo sapiens, UniProt P50052)

| Structure (SMILES) | target | assay | test system | conditions | Ki |
| --- | --- | --- | --- | --- | --- |
| Fc1ccc(C2=Nn3c(nnc3-c3cccc(Br)c3)SC2)cc1 | Urease | enzyme activity, inhibitor |  |  | 3620 nM |
| C=CCN1CCCn2c1nc1c2c(=O)n(C)c(=O)n1C | Adora2a | ligand displacement, radioligand |  | cell membranes | 2620 nM |
| CCc1ccc(C(=O)N[C@H](C(=O)O)C(C)CC)cc1C(=O)N(Cc1ccccc1)Cc1ccccc1 (stereo in doubt) | AGTR2 | ligand displacement in cells, radioligand |  |  | 4400 nM |
| COc1ccc(-c2c(C#N)c(N)nc(SCc3cccc(C)n3)c2C#N)cc1 | Adora2a | ligand displacement, radioligand |  | cell membranes | 48 nM |
| Cc1cc(C)c2c(c1)[C@@H](N(Cc1cc(C(F)(F)F)cc(C(F)(F)F)c1)c1nnn(C)n1)CCCN2C[C@H]1CC[C@H](C(=O)O)CC1 | Cytochrome P450 2B6 (CYP2B6, Homo sapiens, UniProt P20813) | enzyme activity, inhibitor | human, liver microsomes | pH 7.4 | 6300 nM |
| COc1cccc(-c2c(C#N)c(N)nc(SCC(N)=O)c2C#N)c1 | Adora2a | ligand displacement, radioligand |  | cell membranes | 1200 nM |
| CCCC[C@H](NC(=O)[C@H](C)c1c(C)[nH]c2ccc(O)cc12)c1ncc(-c2cc3ccccc3nc2OC)[nH]1 | Prostaglandin E2 receptor EP1 subtype (PTGER1, Homo sapiens, UniProt P34995) | cell-free assay |  |  | 2250 nM |
| CCc1nc2cc(OCCCCN3CCC(c4cccc(Cl)c4Cl)CC3)ccc2s1 | Sodium-dependent serotonin transporter (SLC6A4, Homo sapiens, UniProt P31645) | ligand displacement, radioligand |  |  | 580 nM |
| CCC(C)[C@H](NC(=O)c1cccc(C(=O)N(CC)CC)c1)C(=O)O (stereo in doubt) | AGTR2 | ligand displacement in cells, radioligand |  |  | 22000 nM |
| CCCN1CCCn2c1nc1c2c(=O)n(C)c(=O)n1C | Adora2a | ligand displacement, radioligand |  | cell membranes | 1290 nM |
| COc1ccc(-c2c(C#N)c(N)nc3sc(C(N)=O)c(N)c23)cc1 | Adora2a | ligand displacement, radioligand |  | cell membranes | 561 nM |
| COc1ccccc1N1CCN(CCCCN2CCc3ccccc3C2=O)CC1 | D(1A) dopamine receptor (DRD1, Homo sapiens, UniProt P21728) | cell-free assay, radioligand |  |  | 1620 nM |
| CCCCN1CCCn2c1nc1c2c(=O)n(C)c(=O)n1C | Adora2a | ligand displacement, radioligand |  | cell membranes | 1750 nM |
| COc1cccc(-c2c(C#N)c(N)nc(SCc3cccc(C)n3)c2C#N)c1 | Adora2a | ligand displacement, radioligand |  | cell membranes | 48.3 nM |
| CCc1ccc(C(=O)N[C@H](C(=O)O)C(C)CC)cc1C(=O)N(C)Cc1ccccc1 (stereo in doubt) | AGTR2 | ligand displacement in cells, radioligand |  |  | 16000 nM |
| CCCCn1c(=O)c2[nH]c(C34CC5CC(CC3C5)C4)nc2n(CCCO)c1=O | Adora2a | ligand displacement, radioligand |  | cell membranes | 371 nM |
| CCC(C)[C@H](NC(=O)c1ccc(C)c(C(=O)N(Cc2ccccc2)Cc2ccccc2)c1)C(=O)O (stereo in doubt) | AGTR2 | ligand displacement in cells, radioligand |  |  | 2500 nM |
| CCCCCN1CCCn2c1nc1c2c(=O)n(C)c(=O)n1C | Adora2a | ligand displacement, radioligand |  | cell membranes | 3060 nM |
| CCC(C)[C@H](NC(=O)c1ccc(C)c(C(=O)N(C)Cc2ccccc2)c1)C(=O)O (stereo in doubt) | AGTR2 | ligand displacement in cells, radioligand |  |  | 7600 nM |
| N#Cc1c(N)nc(SCc2cccc(C(=O)O)c2)c(C#N)c1-c1ccccc1 | Adora2a | ligand displacement, radioligand |  | cell membranes | 634 nM |
| C#CCN1CCCn2c1nc1c2c(=O)n(C)c(=O)n1C | Adora2a | ligand displacement, radioligand |  | cell membranes | 7400 nM |
| CCC(C)[C@H](NC(=O)c1ccc(C)c(C(=O)N(CC)CC)c1)C(=O)O (stereo in doubt) | AGTR2 | ligand displacement in cells, radioligand |  |  | 2400 nM |
| COc1ccc(-c2c(C#N)c(N)nc(SCC(N)=O)c2C#N)cc1 | Adora2a | ligand displacement, radioligand |  | cell membranes | 1470 nM |
| CCc1ccc(C(=O)N[C@H](C(=O)O)C(C)CC)cc1C(=O)N(CC)CC (stereo in doubt) | AGTR2 | ligand displacement in cells, radioligand |  |  | 10000 nM |
| CC(C)CCCC(C)N1CCCn2c1nc1c2c(=O)n(C)c(=O)n1C (centres unmarked) | Adora2a | ligand displacement, radioligand |  | cell membranes | 2030 nM |
| CC(=O)NO | Urease | enzyme activity, inhibitor |  |  | 18100 nM |
